This note sets out measurements from ChEMBL document CHEMBL1143134, “The number and distances of positive charges of polyamine side chains in a series of perylene diimides significantly influence their ability to induce G-quadruplex structures and inhibit human telomerase” (Bioorg Med Chem, 2008).

Each structure is given as a SMILES string. Activity calls are given as the source filed them. The rule behind the calls is not given here.

One may read the inhibition as how much of the control response was suppressed.

For test [1], the target named is Telomerase reverse transcriptase (Homo sapiens) (UniProt O14746). The test is described as follows: Inhibition of human telomerase by TRAP assay. The essentials: (§1)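 Cell-free modified TRAP assay using TSG4 primer and HeLa cell extract in TRAP buffer (20 mM Tris-HCl pH 8.3, 1.5 mM MgCl2, 68 mM KCl, 0.05% Tween 20, 1 mM EGTA). Compounds (2–20 µM) preincubated with primer for 2 h at 30 °C before extract was added. A 130-bp internal standard controls PCR efficiency. Percent inhibition from at least three independent experiments.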

Test [2] has the same target. The test is described as follows: Inhibition of human telomerase at 2 uM by TRAP assay. The essentials:
as §1

Chain of Telomerase reverse transcriptase (Homo sapiens) (O14746 whole entry): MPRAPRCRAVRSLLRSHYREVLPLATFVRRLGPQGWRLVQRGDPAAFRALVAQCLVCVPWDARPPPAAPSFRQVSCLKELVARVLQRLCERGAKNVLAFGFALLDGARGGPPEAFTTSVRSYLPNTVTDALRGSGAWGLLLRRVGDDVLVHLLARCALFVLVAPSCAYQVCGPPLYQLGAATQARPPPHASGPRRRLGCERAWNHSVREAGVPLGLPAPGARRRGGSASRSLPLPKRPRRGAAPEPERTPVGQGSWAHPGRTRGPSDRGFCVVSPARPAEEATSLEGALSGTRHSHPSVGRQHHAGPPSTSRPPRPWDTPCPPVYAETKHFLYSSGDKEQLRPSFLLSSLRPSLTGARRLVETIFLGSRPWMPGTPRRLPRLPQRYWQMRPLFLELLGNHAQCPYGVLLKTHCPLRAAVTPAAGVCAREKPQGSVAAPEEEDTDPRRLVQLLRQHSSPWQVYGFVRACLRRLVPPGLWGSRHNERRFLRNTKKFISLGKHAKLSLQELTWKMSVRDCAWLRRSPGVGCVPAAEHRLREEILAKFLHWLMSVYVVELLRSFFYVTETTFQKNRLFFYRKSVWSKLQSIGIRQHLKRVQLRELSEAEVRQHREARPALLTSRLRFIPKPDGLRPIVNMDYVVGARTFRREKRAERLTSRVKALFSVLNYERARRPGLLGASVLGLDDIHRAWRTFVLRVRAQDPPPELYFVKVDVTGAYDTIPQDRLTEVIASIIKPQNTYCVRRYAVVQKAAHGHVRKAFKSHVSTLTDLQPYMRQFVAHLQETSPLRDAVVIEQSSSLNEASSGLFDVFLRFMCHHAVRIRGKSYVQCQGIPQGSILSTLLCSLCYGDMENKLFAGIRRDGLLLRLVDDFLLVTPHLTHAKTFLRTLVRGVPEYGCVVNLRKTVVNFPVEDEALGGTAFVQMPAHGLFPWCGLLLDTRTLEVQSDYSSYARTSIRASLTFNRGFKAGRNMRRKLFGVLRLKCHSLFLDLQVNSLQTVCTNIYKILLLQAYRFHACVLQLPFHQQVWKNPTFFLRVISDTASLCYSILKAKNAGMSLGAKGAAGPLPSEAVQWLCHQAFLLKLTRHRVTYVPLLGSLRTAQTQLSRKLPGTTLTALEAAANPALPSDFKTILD

As for `CC(=O)NCCCNCCCCNCCN1C(=O)c2ccc3c4ccc5c6c(ccc(c7ccc(c2c37)C1=O)c64)C(=O)N(CCNCCCCNCCCNC(C)=O)C5=O`, the result in test [1] was Active.

Compound `NCCCNCCCCNCCN1C(=O)c2ccc3c4ccc5c6c(ccc(c7ccc(c2c37)C1=O)c64)C(=O)N(CCNCCCCNCCCN)C5=O` displayed an inhibition in test [2] of 30%.
